What was measured:
[1] = AUC (infinity) in ICR mouse at 5 mg/kg, ip by LC-MS/MS analysis; type: ADME, organism-based; parameters: time infinity, dose 5 mg/kg, route intraperitoneal; conditions: plasma
Method in brief: (§1)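 Male ICR mice (5–6 weeks, 20–25 g), single doses of 1, 5 or 15 mg/kg in 10% DMSO/PEG300, given iv by tail vein, ip, or orally by gavage. Three to four mice per time point, euthanized under isoflurane, blood drawn from posterior vena cava. Plasma protein precipitated with acetonitrile containing internal standard, then LC-MS/MS (MRM m/z 388.2→192). Noncompartmental analysis of mean concentration-time data, AUCinf by trapezoidal rule with extrapolation, CL = dose/AUCinf, Cmax read from the curve. F = (AUCnon-iv × dose iv)/(AUCiv × dose non-iv). n = 3 per dose group.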

[2] = Terminal half life in ICR mouse at 15 mg/kg, ip by LC-MS/MS analysis; type: ADME, organism-based; parameters: dose 15 mg/kg, route intraperitoneal; conditions: in vivo, read-out: beta t1/2 (converted)
Method in brief: (§2)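 Male ICR mice (20–25 g) given the compound intraperitoneally or by gavage in 10% DMSO/PEG300. Three to four mice were sacrificed per time point and plasma collected from the vena cava. Plasma was precipitated with acetonitrile containing internal standard and analysed by LC-MS/MS. Noncompartmental analysis of mean concentration-time data: terminal t1/2 = ln2/λz; Tmax by inspection; n = 3/dose group.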

[3] = Cmax in ICR mouse at 15 mg/kg, ip by LC-MS/MS analysis; type: ADME, organism-based; parameters: dose 15 mg/kg, route intraperitoneal; conditions: in vivo; method in brief: as §1
[4] = Bioavailability in ICR mouse at 15 mg/kg, ip by LC-MS/MS analysis; type: ADME, organism-based; conditions: in vivo; method in brief: as §1
[5] = Cmax in ICR mouse at 15 mg/kg, po via gavage by LC-MS/MS analysis; type: ADME, organism-based; parameters: dose 15 mg/kg, route oral; conditions: in vivo; method in brief: as §1
[6] = Tmax in ICR mouse at 15 mg/kg, po by LC-MS/MS analysis; type: ADME, organism-based; parameters: dose 15 mg/kg, route oral; conditions: in vivo
Method in brief: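 Male ICR mice (5–6 weeks, 20–25 g) dosed by gavage in 10% DMSO in PEG300. Three to four mice per time point were euthanized under isoflurane and blood taken from the posterior vena cava. Plasma was acetonitrile-precipitated and analysed by LC-MS/MS (MRM m/z 388.2→192). Tmax read by visual inspection. F = (AUC_oral × dose_iv)/(AUC_iv × dose_oral), with AUC_inf by trapezoidal rule; n = 3/dose group.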

[7] = AUC (infinity) in ICR mouse at 15 mg/kg, po via gavage by LC-MS/MS analysis; type: ADME, organism-based; parameters: time infinity, dose 15 mg/kg, route oral; conditions: plasma; method in brief: as §1
[8] = Metabolic stability in rat liver microsomes assessed as half life during phase 1 at 0.5 uM by LC-MS/MS analysis in presence of 3 mM NADPH and absence of UDPGA; type: ADME; conditions: read-out: alphat1/2
Method in brief: (§3)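 Pooled liver microsomes at 1 mg/ml protein with 3 mM NADPH, 0.5 μM substrate in 65 mM potassium phosphate pH 7.4, 1% methanol, 37°C. Incubations stopped at 10, 20, 30, 60 and 90 min with ice-cold acetonitrile plus internal standard, then LC-MS/MS of parent remaining relative to time 0. Half-life from a two-parameter single exponential decay fit; n = 2 to 3.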

[9] = Metabolic stability in monkey liver microsomes assessed as half life during phase 1 at 0.5 uM by LC-MS/MS analysis in presence of 3 mM NADPH and absence of UDPGA; type: ADME, Macaca mulatta; conditions: rhesus monkey, read-out: alphat1/2; method in brief: as §3
[10] = Metabolic stability in human liver microsomes assessed as half life during phase 1 at 0.5 uM by LC-MS/MS analysis in presence of 3 mM NADPH and absence of UDPGA; type: ADME; conditions: read-out: alphat1/2
Method in brief: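 Pooled liver microsomes (1 mg/ml) incubated with 0.5 µM substrate and 3 mM NADPH in 65 mM potassium phosphate, pH 7.4, 1% methanol, at 37°C. The phase I+II set also had 5 mM UDPGA, 5 mM D-saccharolactone, 50 µg/ml alamethicin and 3 mM MgCl2. Stopped at 10–90 min with cold acetonitrile plus internal standard. Parent remaining by LC-MS/MS relative to time 0. t1/2 from a two-parameter single exponential decay fit; n = 2–3.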

[11] = Drug metabolism in mouse liver microsomes assessed as (3-(1H-indol-2-yl)phenyl)(3,4,5-trimethoxyphenyl)methanol formation at 0.5 uM after 2 hrs by LC-MS/MS analysis in presence of 3 mM NADPH; type: ADME
Method in brief: (§4)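 Pooled liver microsomes (1 mg/ml protein) incubated with 0.5 µM substrate and 3 mM NADPH in 65 mM potassium phosphate, pH 7.4, 1% methanol, at 37°C for 2 h. Stopped with ice-cold acetonitrile containing internal standard, centrifuged. Supernatant analysed by LC-MS/MS on a C18 column, 15-min gradient, with product ion scans for metabolite identification.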

Liver microsome = assay: Drug metabolism in dog liver microsomes assessed as (3-(1H-indol-2-yl)phenyl)(3,4,5-trimethoxyphenyl)methanol formation at 0.5 uM after 2 hrs by LC-MS/MS analysis in presence of 3 mM NADPH; type: ADME, Canis lupus familiaris; method in brief: as §4
[12] = Drug level in monkey liver microsomes assessed as compound retention time treated with 0.5 uM I-387 after 2 hrs by LC-MS/MS analysis; type: ADME, Macaca mulatta; conditions: rhesus monkey; method in brief: as §4
[13] = Terminal half life in ICR mouse at 1 mg/kg, iv by LC-MS/MS analysis; type: ADME, organism-based; parameters: dose 1 mg/kg, route intravenous; conditions: in vivo, read-out: beta t1/2 (converted)
Method in brief: (§5)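 Tail-vein injection in male ICR mice (5–6 weeks), vehicle 10% DMSO in PEG300. Serial terminal sampling of 3–4 mice per time point, with posterior vena cava blood. Plasma was acetonitrile-precipitated and measured by LC-MS/MS. Noncompartmental analysis of mean data: t1/2 = ln2/λz, CL = dose/AUC_inf, Vd_ss = CL × MRT_inf; n = 3/dose group.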

[14] = AUC (infinity) in ICR mouse at 1 mg/kg, iv by LC-MS/MS analysis; type: ADME, organism-based; parameters: time infinity, dose 1 mg/kg, route intravenous; conditions: plasma; method in brief: as §1
[15] = Clearance in ICR mouse at 1 mg/kg, iv by LC-MS/MS analysis; type: ADME, organism-based; parameters: dose 1 mg/kg, route intravenous; conditions: in vivo; method in brief: as §1
[16] = Terminal half life in ICR mouse at 5 mg/kg, iv by LC-MS/MS analysis; type: ADME, organism-based; parameters: dose 5 mg/kg, route intravenous; conditions: in vivo, read-out: beta t1/2 (converted); method in brief: as §5
[17] = Mean residence time (infinity) in ICR mouse at 5 mg/kg, iv by LC-MS/MS analysis; type: ADME, organism-based; parameters: dose 5 mg/kg, route intravenous; conditions: in vivo; method in brief: as §1
[18] = Terminal half life in ICR mouse at 15 mg/kg, iv by LC-MS/MS analysis; type: ADME, organism-based; parameters: dose 15 mg/kg, route intravenous; conditions: in vivo, read-out: beta t1/2 (converted); method in brief: as §5
[19] = Cmax in ICR mouse at 15 mg/kg, iv by LC-MS/MS analysis; type: ADME, organism-based; parameters: dose 15 mg/kg, route intravenous; conditions: in vivo; method in brief: as §1
[20] = Volume of distribution at steady state in ICR mouse at 15 mg/kg, iv by LC-MS/MS analysis; type: ADME, organism-based; parameters: dose 15 mg/kg, route intravenous; conditions: in vivo, read-out: Vdss; method in brief: as §5
[21] = Terminal half life in ICR mouse at 1 mg/kg, ip by LC-MS/MS analysis; type: ADME, organism-based; parameters: dose 1 mg/kg, route intraperitoneal; conditions: in vivo, read-out: beta t1/2 (converted); method in brief: as §2
[22] = Cmax in ICR mouse at 1 mg/kg, ip by LC-MS/MS analysis; type: ADME, organism-based; parameters: dose 1 mg/kg, route intraperitoneal; conditions: in vivo; method in brief: as §1
[23] = Tmax in ICR mouse at 1 mg/kg, ip by LC-MS/MS analysis; type: ADME, organism-based; parameters: dose 1 mg/kg, route intraperitoneal; conditions: in vivo; method in brief: as §2
[24] = Terminal half life in ICR mouse at 5 mg/kg, ip by LC-MS/MS analysis; type: ADME, organism-based; parameters: dose 5 mg/kg, route intraperitoneal; conditions: in vivo, read-out: beta t1/2 (converted); method in brief: as §2
[25] = Metabolic stability in human liver microsomes assessed as half life during phase 1 and 2 at 0.5 uM by LC-MS/MS analysis in presence of 3 mM NADPH and 5 mM UDPGA; conditions: read-out: alphat1/2

- AUC(0-inf) [1]: 3750 ng·h/mL
- half-life [2]: 498 min
- Cmax [3]: 4290 ng/mL
- bioavailability [4]: 94%
- Cmax [5]: 260 ng/mL
- Tmax [6]: 30 min
- AUC(0-inf) [7]: 1070 ng·h/mL
- half-life at 0.5 µM [8]: 42 min
- half-life at 0.5 µM [9]: 15 min
- half-life at 0.5 µM [10]: 24 min
- Drug metabolism [11]: metabolite_detected
- Drug metabolism (Liver microsome): metabolite_detected
- Retention_time [12]: 11.3 min
- half-life [13]: 420 min
- AUC(0-inf) [14]: 617 ng·h/mL
- clearance [15]: 27 mL/min/kg
- half-life [16]: 258 min
- MRT inf [17]: 3.3 h
- half-life [18]: 534 min
- Cmax [19]: 7530 ng/mL
- Vd [20]: 9.8 L/kg
- half-life [21]: 480 min
- Cmax [22]: 250 ng/mL
- Tmax [23]: 5 min
- half-life [24]: 294 min
- half-life at 0.5 µM [25]: 30 min
SMILES: COc1cc(C(=O)c2cccc(-c3cc4ccccc4[nH]3)c2)cc(OC)c1OC
